Reference: paper PMC9924099 (Journal of medicinal chemistry, 2021)

Assays:
[1] = target: p53^R273H in MDA-MB-468 cells (Homo sapiens, UniProt P04637, R273H); experiment: Western blot of p53 expression; assay type: cell-based; conditions: MDA-MB-468, 6 μM or 12 μM, 24 h
In short: (§1)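 Cells were treated 24 h with 6 μM or 12 μM test compound or DMSO and lysed in NP-40/Tris-Cl pH 8.0 buffer with protease inhibitors. Load on 4–12% SDS-PAGE was 20 μg for MDA-MB-231 and MDA-MB-468 or 50 μg for MCF-7. After PVDF transfer, blots were probed with p53 DO-1 antibody, reprobed for GAPDH as loading control and developed by ECL.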

[2] = tested on: caspase 3 and PARP1 in p53^R280K MDA-MB-231 cells; experiment: Western blot of caspase 3 and PARP1; assay type: cell-based, human; conditions: MDA-MB-231, 24 h
In short: (§2)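 Cells grown in RPMI 1640 with 10% FBS, 1% penicillin/streptomycin and 1% L-glutamine, then given test compound or DMSO control for 24 h. Lysed 30 min on ice in Tris-Cl pH 8.0/NaCl/glycerol/NP-40/EDTA buffer with protease inhibitors, then cleared. 100 μg lysate run on 4-12% SDS-PAGE, transferred to PVDF, probed with anti-PARP and anti-caspase 3 (1:1000 each). ECL detection.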

[3] = target: p53^R280K in MDA-MB-231 cells (Homo sapiens, UniProt P04637, R280K); experiment: Western blot of p53 expression; assay type: cell-based; conditions: MDA-MB-231, 6 μM or 12 μM, 24 h
In short: as §1

WT p53 in MCF-7 cells = WT p53 in MCF-7 cells (Homo sapiens, UniProt P04637); experiment: Western blot of p53 expression; assay type: cell-based; conditions: MCF-7, 6 μM or 12 μM, 24 h
In short: as §1

Log P determination = assay type: physicochemical; conditions: octanol/sodium phosphate buffer (pH 7.4)
[4] = tested on: caspase 3 and PARP1 in WT p53 MCF-7 cells; experiment: Western blot of caspase 3 and PARP1; assay type: cell-based, human; conditions: MCF-7 (caspase 3-deficient), 24 h
In short: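 MCF-7 cells were treated with test compound or DMSO for 24 h and lysed on ice for 30 min (20 mM Tris-Cl pH 8.0, 137 mM NaCl, 10% glycerol, 1% NP-40, 2 mM EDTA, protease inhibitors). Lysates were cleared at 18,500 × g. 100 μg lysate was run on 4–12% SDS-PAGE, transferred to PVDF and probed with anti-PARP and anti-caspase 3 (1:1000), HRP secondary and ECL. GAPDH served as loading control.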

[5] = human, in vivo; cited from earlier work
[6] = tested on: caspase 3 and PARP1 in p53^R273H MDA-MB-468 cells; experiment: Western blot of caspase 3 and PARP1; assay type: cell-based, human; conditions: MDA-MB-468, 24 h
In short: as §2

WT p53 MCF-7 cells = experiment: WST-1 cell proliferation assay; assay type: cell-based, human; conditions: MCF-7, 24 h or 72 h; compared to mutant p53 cells
In short: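 WST-1 assay. Test compound in DMSO was added to cells at 40,000 cells/ml, giving 1% DMSO final, and plated at 4,000 cells/well in duplicate; medium-only wells served as background. Incubation was 24 h or 72 h at 37 °C, then WST-1 for 2 h and OD450 read. Proliferation is expressed as % of DMSO control; triplicate experiments. MCF-7 grown in RPMI 1640, MDA-MB-436 in DMEM.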

Question: With `S=C=NCCc1ccccc1` [PEITC, Phenethyl isothiocyanate, reference compound] as the molecule, how does the “mutant p53 expression (western blot)” value [1] read?
Answer: significant decrease

Question: And the “levels of uncleaved caspase 3, uncleaved PARP1 and cleaved-PARP1” value [2]?
Answer: significant decrease in the levels of uncleaved caspase 3 and accumulation of cleaved-PARP1 fragments

Question: What about the “mutant p53 expression (western blot)” value [3] of the same molecule?
Answer: significant decrease

Question: What about the “WT p53 expression (western blot)” value (WT p53 in MCF-7 cells) of the same molecule?
Answer: increase in p53 levels

Question: And the logP at 18 h (Log P determination)?
Answer: 3.5

Question: And the “levels of uncleaved PARP1 and cleaved-PARP1” value [4]?
Answer: significant decrease in the levels of uncleaved PARP1 and accumulation of cleaved-PARP1

Question: And the estimated half-life [5]?
Answer: ~ 2.4 h

Question: What about the “levels of uncleaved caspase 3, uncleaved PARP1 and cleaved-PARP1” value [6] of the same molecule?
Answer: significant decrease in the levels of uncleaved caspase 3 and accumulation of cleaved-PARP1 fragments

Question: And the “inhibition of cell proliferation / sensitivity (in words)” value (WT p53 MCF-7 cells)?
Answer: considerably less sensitive
